Several values for one entry are separate records, joined by “and”; a condition that tells them apart may be missing. Identical values can stand only once.
Tests used:
human plasma [1] = test: Prothrombin time; details: citrated human plasma
Method in brief: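 One-stage recalcification PT on a fibrometer. Test compound was made up in citrated pooled normal human plasma and held 30 s at 37 °C. Clotting was then started with prewarmed reconstituted thromboplastin-D. Clotting time was plotted against concentration and fitted to a quadratic trend line, from which the concentration doubling clotting time was taken.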

human plasma [2] = test: Activated partial thromboplastin time; details: for concentration required for a 2-fold increase in APTT: citrated human plasma
human factor XIa = human factor XIa (Homo sapiens, UniProt P03951); test: Direct inhibition of FXIa, chromogenic substrate; format: biochemical
[3] = test system: FXIa Catalytic Domain (FXIa-CD); test: Michaelis-Menten kinetics of S-2366 hydrolysis by FXIa catalytic domain; format: biochemical, human
factor VIIa = factor VIIa (Homo sapiens, UniProt P08709); test: Chromogenic substrate hydrolysis assay, factor VIIa; format: biochemical; details: NI = no inhibition observed up to 3.7 mg/mL
Method in brief: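 Plasma-derived human factor VIIa (8 nM) with 40 nM recombinant tissue factor and Spectrozyme factor VIIa substrate (1000 µM, in well; level chosen from KM). Residual activity was read spectrophotometrically across six or more serially diluted test compound concentrations to build an inhibition profile for IC50.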

thrombin = thrombin (Homo sapiens, UniProt P00734); test: Chromogenic substrate hydrolysis assay, thrombin; format: biochemical
Method in brief: (§1)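 Chromogenic substrate hydrolysis with human plasma enzymes, substrate level set from its KM. Enzyme and substrate in well: thrombin 6 nM with Spectrozyme TH 50 µM; factor Xa 1.09 nM with Spectrozyme FXa 125 µM; factor XIIa 5 nM with Spectrozyme FXIIa 125 µM; factor IXa 89 nM with Spectrozyme FIXa 850 µM. Residual activity read spectrophotometrically at six or more serial test compound dilutions, then dose–response fitted.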

factor IXa = factor IXa (Homo sapiens, UniProt P00740); test: Chromogenic substrate hydrolysis assay, factor IXa; format: biochemical
Method in brief: as §1

human FXIa [4] = target: T1, human FXIa (Homo sapiens, UniProt P03951); test: Inhibition of FXIa activation of FIX; format: biochemical; details: 6 at 3 µM, FIX 0.5 µM, after 120 min of incubation
bovine trypsin = target: T2, bovine trypsin (Bos taurus, UniProt P00760); test: Chromogenic substrate hydrolysis assay, trypsin; format: biochemical; details: NI = no inhibition observed up to 1.8 mg/mL
T2 sequence (P00760 24-246): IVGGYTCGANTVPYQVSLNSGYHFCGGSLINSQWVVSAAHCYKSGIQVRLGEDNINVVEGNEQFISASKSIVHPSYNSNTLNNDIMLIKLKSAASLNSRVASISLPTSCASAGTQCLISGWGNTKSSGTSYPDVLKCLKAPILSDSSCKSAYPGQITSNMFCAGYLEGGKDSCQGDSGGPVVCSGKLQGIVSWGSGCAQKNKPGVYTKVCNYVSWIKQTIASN
Method in brief: (§2)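 Digestive protease counter-screen: bovine trypsin 72.5 ng/mL with S-2222 80 µM, or bovine α-chymotrypsin 500 ng/mL with Spectrozyme CTY 240 µM (in-well levels; substrate chosen from KM). Fractional residual activity was measured spectrophotometrically at six or more serially diluted test compound concentrations, profiled for IC50.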

bovine chymotrypsin = bovine chymotrypsin (Bos taurus, UniProt P00766); test: Chromogenic substrate hydrolysis assay, chymotrypsin; format: biochemical; details: NI = no inhibition observed up to 1.8 mg/mL
Method in brief: as §2

factor XIIa = target: T3, factor XIIa (Homo sapiens, UniProt P00748); test: Chromogenic substrate hydrolysis assay, factor XIIa; format: biochemical
T3 sequence (P00748 373-615 limits assumed): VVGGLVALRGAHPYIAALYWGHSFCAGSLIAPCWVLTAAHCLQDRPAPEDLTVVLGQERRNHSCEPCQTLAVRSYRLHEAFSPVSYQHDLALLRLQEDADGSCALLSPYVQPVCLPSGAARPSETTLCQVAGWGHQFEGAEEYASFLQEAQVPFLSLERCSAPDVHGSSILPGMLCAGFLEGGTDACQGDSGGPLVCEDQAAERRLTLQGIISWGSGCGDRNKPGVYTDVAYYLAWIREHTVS
T3 sequence (P00748 20-372 partner limits assumed): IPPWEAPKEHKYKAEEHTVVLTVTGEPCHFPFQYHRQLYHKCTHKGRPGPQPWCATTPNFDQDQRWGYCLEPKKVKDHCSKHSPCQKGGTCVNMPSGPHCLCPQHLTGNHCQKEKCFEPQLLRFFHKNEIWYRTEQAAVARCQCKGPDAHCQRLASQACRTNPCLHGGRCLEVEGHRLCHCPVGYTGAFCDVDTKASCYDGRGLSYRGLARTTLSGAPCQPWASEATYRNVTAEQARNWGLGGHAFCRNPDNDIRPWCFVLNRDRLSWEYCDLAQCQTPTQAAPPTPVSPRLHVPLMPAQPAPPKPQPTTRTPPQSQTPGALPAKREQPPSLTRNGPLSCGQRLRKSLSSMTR
Method in brief: as §1

human FXIa [5] = target: T1, human FXIa; test: Competitive inhibition of FXIa by 6 in the presence of UFH; format: biochemical
FXIa Wild Type = FXIa Wild Type (Homo sapiens, UniProt P03951); test: Michaelis-Menten kinetics of S-2366 hydrolysis by wild-type FXIa; format: biochemical
human whole blood = test: Thromboelastography
Method in brief: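 Thromboelastography at 37 °C: 200 mM CaCl2 stock placed in cup, then sodium-citrated human whole blood containing test compound or water added to recalcify. The cup oscillated through 4°45′ at 0.1 Hz. R, α, maximum amplitude (MA) and shear elastic modulus G were recorded automatically, with G = 5000 × MA/(100 − MA).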

[6] = 6 over the concentration range of 0–280 µg/mL

T1 sequence (P03951 19-387 limits assumed): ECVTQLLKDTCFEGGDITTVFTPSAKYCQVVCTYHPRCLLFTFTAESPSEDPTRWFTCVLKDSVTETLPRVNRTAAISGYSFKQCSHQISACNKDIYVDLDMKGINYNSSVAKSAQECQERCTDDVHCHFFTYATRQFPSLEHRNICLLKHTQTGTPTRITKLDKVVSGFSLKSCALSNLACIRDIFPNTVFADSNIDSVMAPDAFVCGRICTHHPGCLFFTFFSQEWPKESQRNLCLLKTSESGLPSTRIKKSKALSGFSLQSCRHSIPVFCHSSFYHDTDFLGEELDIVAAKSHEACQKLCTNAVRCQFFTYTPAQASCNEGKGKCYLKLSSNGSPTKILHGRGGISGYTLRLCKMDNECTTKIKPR
T1 sequence (P03951 388-625 limits assumed): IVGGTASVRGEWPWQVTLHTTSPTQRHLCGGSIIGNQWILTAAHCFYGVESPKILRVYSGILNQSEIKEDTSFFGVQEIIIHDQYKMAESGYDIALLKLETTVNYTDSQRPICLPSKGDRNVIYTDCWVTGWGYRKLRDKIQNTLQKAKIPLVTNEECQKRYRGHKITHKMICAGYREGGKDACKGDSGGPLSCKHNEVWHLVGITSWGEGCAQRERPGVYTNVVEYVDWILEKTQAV
Sequence of human factor XIa (P03951 19-387 limits assumed): as the sequence (P03951 19-387 limits assumed) above
Sequence of human factor XIa (P03951 388-625 limits assumed): as the sequence (P03951 388-625 limits assumed) above
Sequence of FXIa Wild Type (P03951 19-387 limits assumed): as the sequence (P03951 19-387 limits assumed) above
Sequence of FXIa Wild Type (P03951 388-625 limits assumed): as the sequence (P03951 388-625 limits assumed) above
Sequence of factor IXa (P00740 227-461 limits assumed): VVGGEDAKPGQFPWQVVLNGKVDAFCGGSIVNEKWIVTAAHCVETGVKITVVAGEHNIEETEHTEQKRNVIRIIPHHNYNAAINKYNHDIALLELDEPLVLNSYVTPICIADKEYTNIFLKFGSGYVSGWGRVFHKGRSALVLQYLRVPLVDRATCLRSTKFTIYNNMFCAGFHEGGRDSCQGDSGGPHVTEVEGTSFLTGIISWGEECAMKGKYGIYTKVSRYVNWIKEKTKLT
Sequence of factor IXa (P00740 47-191 limits assumed): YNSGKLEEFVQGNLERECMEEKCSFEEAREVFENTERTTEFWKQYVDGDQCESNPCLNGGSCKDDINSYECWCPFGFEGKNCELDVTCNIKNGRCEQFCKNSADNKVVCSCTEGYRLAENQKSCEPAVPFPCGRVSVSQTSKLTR
Sequence of factor VIIa (P08709 213-466 limits assumed): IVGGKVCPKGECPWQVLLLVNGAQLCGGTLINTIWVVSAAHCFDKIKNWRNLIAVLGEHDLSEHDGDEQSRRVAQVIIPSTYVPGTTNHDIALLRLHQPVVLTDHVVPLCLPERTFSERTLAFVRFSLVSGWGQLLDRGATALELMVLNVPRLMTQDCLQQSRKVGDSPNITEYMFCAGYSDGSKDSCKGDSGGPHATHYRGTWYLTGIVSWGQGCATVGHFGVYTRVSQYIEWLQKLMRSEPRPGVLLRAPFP
Sequence of factor VIIa (P08709 61-212 limits assumed): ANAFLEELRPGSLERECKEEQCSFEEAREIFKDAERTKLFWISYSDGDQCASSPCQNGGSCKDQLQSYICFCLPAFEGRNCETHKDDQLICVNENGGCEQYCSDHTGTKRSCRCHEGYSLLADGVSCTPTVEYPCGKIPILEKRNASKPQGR
Sequence of factor VIIa (P13726 33-295 partner): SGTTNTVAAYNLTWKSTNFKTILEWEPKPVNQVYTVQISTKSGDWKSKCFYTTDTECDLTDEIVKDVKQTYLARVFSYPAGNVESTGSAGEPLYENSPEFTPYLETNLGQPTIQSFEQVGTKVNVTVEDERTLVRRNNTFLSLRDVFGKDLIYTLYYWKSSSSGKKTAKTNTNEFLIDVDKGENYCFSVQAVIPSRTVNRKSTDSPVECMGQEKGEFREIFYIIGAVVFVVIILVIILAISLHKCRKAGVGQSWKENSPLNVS

For `COc1cc([C@H]2Oc3cc([C@H]4Oc5cc(OS(=O)(=O)[O-])cc(O)c5C(=O)[C@@H]4OS(=O)(=O)[O-])ccc3O[C@@H]2COS(=O)(=O)[O-])ccc1OS(=O)(=O)[O-].[Na+].[Na+].[Na+].[Na+]` [Molecule 2, sulfated silibinin], the “concentration required for a 2-fold increase in PT” value (human plasma [1]) was “much higher” and the “concentration required for a 2-fold increase in APTT” value (human plasma [2]) was “much higher”.
`O=C(/C=C/c1ccc(OS(=O)(=O)[O-])c(OS(=O)(=O)[O-])c1)O[C@@H]1C[C@](O)(C(=O)[O-])C[C@@H](OS(=O)(=O)[O-])[C@H]1OS(=O)(=O)[O-].[Na+].[Na+].[Na+].[Na+].[Na+]` [Molecule 4, sulfated chlorogenic acid] was tested, and the “concentration required for a 2-fold increase in PT” value (human plasma [1]) was “much higher” and the “concentration required for a 2-fold increase in APTT” value (human plasma [2]) was “much higher”.
`O=C(OC[C@H]1O[C@@H](OC(=O)c2cc(O)c(O)c(O)c2)[C@H](OC(=O)c2cc(O)c(O)c(O)c2)[C@@H](OC(=O)c2cc(O)c(O)c(O)c2)[C@@H]1OC(=O)c1cc(O)c(O)c(O)c1)c1cc(O)c(O)c(O)c1` [Molecule 5, pentagalloyl glucopyranoside, reference compound] was tested, and the “inhibition of FXIa proteolytic activity” value (human factor XIa; highest concentration tested (300 µM)) was “completely inactive”.
`O=C(OC[C@H]1O[C@@H](OC(=O)c2cc(OS(=O)(=O)[O-])c(O)c(OS(=O)(=O)[O-])c2)[C@H](OC(=O)c2cc(OS(=O)(=O)[O-])c(O)c(OS(=O)(=O)[O-])c2)[C@@H](OC(=O)c2cc(OS(=O)(=O)[O-])c(O)c(OS(=O)(=O)[O-])c2)[C@@H]1OC(=O)c1cc(OS(=O)(=O)[O-])c(O)c(OS(=O)(=O)[O-])c1)c1cc(OS(=O)(=O)[O-])c(O)c(OS(=O)(=O)[O-])c1.[Na+].[Na+].[Na+].[Na+].[Na+].[Na+].[Na+].[Na+].[Na+].[Na+]` [Molecule 6, sulfated pentagalloylglucoside] was tested, and the “retention of inhibitory potency with the catalytic domain of FXIa” value [3] was ~ 100%, the “decrease of VMAX” value ([3]; 6 from 0 to 5.0 µg/mL) was about 5 fold and the VMAX ([3]; [6] 0.5 µg/mL) was 53.9 ± 1.4 mAU/min. The IC50 (factor VIIa) was “no inhibition”, the ΔY (thrombin) was 83 ± 10 and the HS (factor IXa) was 2.2 ± 0.6. The “formation of FIXaβ” value (human FXIa [4]) was “not detectable”, the IC50 (bovine trypsin) was “no inhibition” and the IC50 (bovine chymotrypsin) was “no inhibition”. The IC50 (human factor XIa) was 612 nM, the “selectivity for FXIa over other relevant enzymes” value (human factor XIa) was “at least 200 fold” and the “HS (Hill slope)” value (human factor XIa; S-2366 hydrolysis, pH 7.4, 37 °C) was 1.3 ± 0.1. The “concentration required for a 2-fold increase in PT” value (human plasma [1]) was 298 µg/mL, the HS (factor XIIa) was 3.0 ± 1.8 and the “less effective than enoxaparin at molar levels” value (human plasma [2]; molar basis) was 36 fold. The IC50 (human FXIa [5]) was 16 µM, the HS (human FXIa [5]; UFH 0 µM) was 1.3 ± 0.1 and the HS (human FXIa [5]; UFH 0.13 µM) was 1.4 ± 0.2. The HS (human FXIa [5]; UFH 3.33 µM) was 1.7 ± 0.2, the HS (human FXIa [5]; UFH 33.3 µM) was 4.0 ± 0.9 and the VMAX (FXIa Wild Type; [6] 0.005 µg/mL) was 93.7 ± 3.2 mAU/min. For the same compound, the VMAX (FXIa Wild Type; [6] 0.5 µg/mL) was 74.6 ± 2.6 mAU/min, the VMAX (FXIa Wild Type; [6] 2.5 µg/mL) was 56.9 ± 1.5 mAU/min and the VMAX (FXIa Wild Type; [6] 5.0 µg/mL) was 32.3 ± 2.1 mAU/min. For the same compound, the VMAX (FXIa Wild Type; [6] 50.0 µg/mL) was 17.2 mAU/min and 17.2 ± 1.2 mAU/min, the “G (shear elastic modulus strength)” value (human whole blood; 6 at 20 µg/mL) was 8.2 × 10^3 kDynes/cm^3 and the “G (shear elastic modulus strength)” value (human whole blood; 6 at 135 µg/mL) was 5.0 × 10^3 kDynes/cm^3. For the same compound, the “G (shear elastic modulus strength)” value (human whole blood; 6 at 190 µg/mL) was 3.8 × 10^3 kDynes/cm^3, the “G (shear elastic modulus strength)” value (human whole blood; 6 at 280 µg/mL) was 0.9 × 10^3 kDynes/cm^3 and the “reduction of G” value (human whole blood; [6]) was about 8 fold. For the same compound, the “reduction of MA” value (human whole blood; [6]) was ~ 4 fold.

Source: article PMC3574227 (Journal of medicinal chemistry, 2013)
